Measurements pooled from the literature.
Converted amounts (≈) assume the structure as drawn.

SMILES	organism	test	test system	conditions	endpoint	value
CC(=O)Oc1cccc2c1[nH]c1c(C3=C[C@@]4(OC(C)=O)CC/C=C\CCCCN5CC[C@@H]3[C@]3(C[C@@H]6/C=C\CCCCN6[C@H]34)C5)nccc12	Mycobacterium intracellulare	microbial killing	–	–	MBC	> 20 µg/mL
O=c1c2ccccc2nc(/C=C/c2ccccc2F)n1-c1cccc(O)c1	Enterococcus faecium	microbial growth, broth dilution	NCTC7171	–	MIC	32 µg/mL (≈ 89.3 µM)
COC(=O)c1cc(-c2cccc(NC(=O)Nc3ccc(Cl)cc3Cl)c2)on1	Mycobacteroides chelonae	microbial growth, broth dilution	ATCC35752	48 h	MIC	> 64 µg/mL
N#Cc1ccc(/C=C/c2nc3ccccc3c(=O)n2-c2cccc([N+](=O)[O-])c2)cc1	Enterococcus faecium	microbial growth, broth dilution	NCTC7171	–	MIC	> 128 µg/mL
COC(=O)c1cc(-c2cccc(NC(=O)Nc3ccccc3OC)c2)on1	Mycobacteroides chelonae	microbial growth, broth dilution	ATCC35752	48 h	MIC	> 64 µg/mL
N#Cc1ccc(/C=C/c2nc3ccccc3c(=O)n2-c2cc[nH]n2)cc1	Enterococcus faecium	microbial growth, broth dilution	NCTC7171	–	MIC	> 128 µg/mL
Cl.O[C@]12C=C(c3nccc4c3[nH]c3ccccc34)[C@@H]3CCN(CCCC/C=C\CC1)C[C@@]31C[C@@H]3/C=C\CCCCN3[C@H]12	Mycobacterium intracellulare	microbial growth, resazurin	ATCC23068	–	IC50	0.12 µg/mL
CCCCCOc1ccc(-c2cc(-c3ccc(C(=O)N[C@H]4C[C@@H](O)[C@@H](O)NC(=O)[C@@H]5[C@@H](O)[C@@H](C)CN5C(=O)[C@H]([C@H](O)CC(N)=O)NC(=O)[C@H]([C@H](O)[C@@H](O)c5ccc(O)c(OS(=O)(=O)O)c5)NC(=O)[C@@H]5C[C@@H](O)CN5C(=O)[C@H]([C@@H](C)O)NC4=O)cc3)no2)cc1	Candida albicans	biofilm formation	–	16 µg/mL	inhibition	47%
O=c1c2ccccc2nc(/C=C/c2cccc(F)c2)n1-c1cccc(O)c1	Enterococcus faecium	microbial growth, broth dilution	NCTC7171	–	MIC	32 µg/mL (≈ 89.3 µM)
CN(C)C(=O)/C(C#N)=C/c1ccc(-c2nc3cnc4[nH]ccc4c3n2C2CCCCC2)o1	Murine coronavirus	viral replication	–	1 µM, 10 h	inhibition	36%
CCC(=O)N1CCN(c2ccc(-n3c(=O)ccc4cnc5ccc(-c6cnc7ccccc7c6)cc5c43)cc2C(F)(F)F)CC1	Plasmodium berghei	parasite growth, luciferase	human	liver stage	IC50	0.41 µM
O=c1c2ccccc2nc(/C=C/c2ccc(F)cc2)n1-c1cccc(O)c1	Enterococcus faecium	microbial growth, broth dilution	NCTC7171	–	MIC	128 µg/mL (≈ 357 µM)
COC(=O)c1cc(-c2cccc(NC(=S)Nc3ccccc3)c2)on1	Mycobacteroides chelonae	microbial growth, broth dilution	ATCC35752	48 h	MIC	> 64 µg/mL
c1ccc2c(c1)CCc1ccccc1C2OCCN1CCNCC1	Trypanosoma brucei	parasite growth	–	–	EC50	9.32 µM
COC(=O)c1cc(-c2cccc(NC(=O)Nc3cccc(Br)c3)c2)on1	Mycobacteroides chelonae	microbial growth, broth dilution	ATCC35752	48 h	MIC	> 64 µg/mL
Cc1cc(Cc2ccccc2)n(O)c(=O)c1	Candida albicans	microbial growth	ATCC90028	–	MIC80	1.2 µM (≈ 0.258 µg/mL)
COC(=O)c1cc(-c2cccc(NC(=O)Nc3ccc(C)c(Cl)c3)c2)on1	Mycobacteroides chelonae	microbial growth, broth dilution	ATCC35752	48 h	MIC	> 64 µg/mL
O=c1cccc(C2CCCCC2)n1O	Candida albicans	microbial growth	ATCC90028	–	MIC80	1.9 µM (≈ 0.367 µg/mL)
CCOC(=O)c1cc(-c2cccc(NC(=O)Nc3ccc(Cl)c(Cl)c3)c2)on1	Mycobacteroides chelonae	microbial growth, broth dilution	ATCC35752	48 h	MIC	> 64 µg/mL
O=c1c2ccccc2nc(/C=C/c2ccc3c(c2)OCO3)n1-c1cccc(O)c1	Enterococcus faecium	microbial growth, broth dilution	NCTC7171	–	MIC	> 128 µg/mL
